# Assay outcomes as filed in PubChem.
# Kir21 block: blocks the mouse Kir2.1 inward-rectifier potassium channel; HEK293-Kir2.1, FluxOR thallium flux fluorescence; hits give low values; B-score at 10 µM; 310,000 tested, 0.85% active; AID 1672;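 active = fluorescence ratio B-score at or below minus 3 SD of library scores, with starting-brightness B-score within 2 SD, cut at about -4.2 in these data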;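 note: channel flux triggered by added potassium and thallium sulfate stimulus; B-score of peak minus minimum fluorescence over baseline after thallium stimulus; more negative B-score means stronger Kir2.1 block with less thallium influx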
# Target sequence (P35561 whole entry, looked up): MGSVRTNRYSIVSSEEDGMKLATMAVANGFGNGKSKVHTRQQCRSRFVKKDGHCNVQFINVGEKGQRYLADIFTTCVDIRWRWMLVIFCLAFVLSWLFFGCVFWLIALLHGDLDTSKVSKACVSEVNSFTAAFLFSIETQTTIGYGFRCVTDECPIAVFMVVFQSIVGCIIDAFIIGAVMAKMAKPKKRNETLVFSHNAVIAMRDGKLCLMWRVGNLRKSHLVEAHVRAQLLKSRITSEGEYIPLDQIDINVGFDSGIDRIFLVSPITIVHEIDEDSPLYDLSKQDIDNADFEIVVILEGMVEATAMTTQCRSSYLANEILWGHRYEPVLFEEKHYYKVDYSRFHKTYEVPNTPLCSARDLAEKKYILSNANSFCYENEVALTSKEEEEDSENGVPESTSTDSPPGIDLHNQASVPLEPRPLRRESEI
# KCNQ1 inh: human KCNQ1 channel inhibition. P51787. B-score at 10 µM. CHO-K1 KCNQ1, FluxOR thallium flux fluorescence; hits give high values. 310,000 tested, 1.3% active;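 active = compounds whose thallium flux B-score, printed positive for inhibition, exceeds three library SD while starting fluorescence stays within three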;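 note: channel opened by potassium depolarization with thallium stimulus after 20 min compound exposure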
# KCNK9 block: blocks the human KCNK9 two-pore domain potassium channel; B-score at 10 µM; HEK293 KCNK9, FluxOR thallium flux fluorescence; hits give low values; 310,000 tested, 1.2% active; Q9NPC2;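 active = ratio B-score over 3 SD below the library mean, with starting fluorescence within 5 SD of its mean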;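 note: negative B-score means less thallium flux so channel inhibition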
# KCNK3 inh: human KCNK3 channel inhibition, primary screen; B-score at 10 µM; O14649; 340,000 tested, 0.84% active; AID 602410; CHO-KCNK3 thallium flux, FluxOR fluorescence; hits give low values;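 active = B-score under library mean minus 4 SD, starting fluorescence ratio at most library mean plus 5 SD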;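 note: more negative B-score means stronger inhibition of thallium flux through KCNK3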
# hERG rescue: compounds protecting human hERG from proarrhythmic drug block; 310,000 tested, 0.51% active; AID 1511; CHO-hERG, FluxOR thallium flux, dofetilide IC70 present; activation (rescue from dofetilide block), less the hit threshold, % at 10 µM;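 active = activation above the mean of controls blocked by dofetilide plus 5 SD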;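 note: thallium influx through hERG after potassium depolarization seen as dye fluorescence rise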
# KCNQ1 act: potentiators or activators of human KCNQ1 potassium channel; B-score at 10 µM; 310,000 tested, 0.35% active; P51787; CHO-K1 KCNQ1, thallium flux FluxOR fluorescence; hits give high values;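 active = fluorescence ratio B-score, a plate-corrected score, at least three library SD, with initial intensity B-score within 5 SD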
#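 Schedule – 37 °C overnight plating, 90-min dark dye load, 20-min compound pretreatment · System – stable KCNQ1 CHO-K1 line · Probe or stimulus – thallium- and potassium-containing depolarizing buffer · Measured by – kinetic FluxOR fluorescence, 10 s baseline plus 110 s post-stimulus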
# * hit, by the source's call; i = inactive; x = not tested or not shown. Only some compounds are listed: those with a hit (about 3.8% of all), similar ones and a draw of the others.
SMILES,Kir21 block,KCNQ1 inh,KCNK9 block,KCNK3 inh,hERG rescue,KCNQ1 act
CC(NS(=O)(=O)OCC(Cl)(Cl)Cl)c1ccccc1 (configuration not stated),-5.65*,i,i,i,-5.3,i
CCCCn1c(=O)c(C=Nc2cc([N+](=O)[O-])ccc2OC)c(O)n(CCCCl)c1=O,0.75,i,i,i,-4.3,i
C=C1C[C@@H]2[C@H](CC[C@]3(C)C(=O)CC[C@@H]23)[C@@]2(C)C=CC(=O)C=C12,0.64,i,i,x,-3.8,i
CC(NCc1cccc(Cl)c1Cl)C(O)c1ccccc1 (configuration not stated),-16.2*,i,i,i,-4.7,i
CCOc1ccc(-n2c(O)c(/C=C3\C=Nc4ccccc43)c(=O)[nH]c2=O)cc1,-0.54,9*,i,i,-4.6,i
Clc1ccc(CSC(Cn2ccnc2)c2ccc(Cl)cc2Cl)cc1 (configuration not stated),-0.07,6*,i,i,-16.0,i
COc1cc(CC(=O)N2C[C@H]3C[C@@H](C2)c2cccc(=O)n2C3)cc(OC)c1OC,x,x,x,i,x,x
O=S(=O)(NC1CCCCC1)OCC(Cl)(Cl)Cl,0.11,i,i,i,-5.5,i
O=P(Nc1ccccc1)(Oc1ccccc1)Oc1ccccc1,1.09,i,i,i,-11.2,i
CC(CCc1ccccc1)NC(C)C(O)c1ccc(O)cc1 (configuration not stated),-1.61,i,i,i,-4.9,i
COc1ccc(N2C(=O)NC(=O)C(CCc3ccncc3)(CCc3ccncc3)C2=O)cc1,0.63,i,i,i,4.6*,i
CC1(C)CSC(=NCc2ccccc2)N1,0.11,i,i,i,-6.1,7*
COC(=O)C1=C(c2ccc3ccccc3c2)C[C@@H]2CC[C@H]1N2C(=O)NC1CC1,x,x,x,i,x,x
CCc1c(C)nc(N)nc1N1N=C1SCCOc1ccccc1,1.33,i,i,i,8.2*,i
COc1ccc(NP(=O)(Oc2ccccc2OC)Oc2ccccc2OC)cc1,-1.28,i,i,i,-12.5,i
COc1cc2c(ccc3c4cc(OC)c(OC)cc4c[n+](C)c23)cc1O,x,x,x,i,x,x
CC(C)NC(C)Cc1ccc(I)cc1 (configuration not stated),x,x,x,i,x,x
O=[N+]([O-])c1ccc(N2CCCCCC2)c2ncccc12,-0.15,i,-7.66*,i,-4.4,i
C=CC[N+]1(C)C2CCC1CC(O)C2 (configuration not stated),0.75,i,i,i,6.2*,i
CCN1CCN(c2cc(N3CCCC3)c([N+](=O)[O-])cc2F)CC1,-4.24*,i,i,i,-5.8,i
CC(=O)c1cn(CCCOc2ccccc2)c2ccccc12,-4.63*,i,i,i,-15.9,i
CCOC(=O)c1c(NS(=O)(=O)c2ccccc2)n(CCCOC)c2nc3ccccc3nc12,-0.69,i,i,i,8.4*,i
Cc1ccc(-c2cc(-c3ccc(C)cc3)[n+](-c3ccc(C(=O)O)cc3)c(-c3ccc(C)cc3)c2)cc1,2.07,i,i,i,-2.1,i
CCOC(=O)C(O)(c1ccc(N=c2ccccn2C)cc1)C(F)(F)F (configuration not stated),-0.41,i,i,i,-0.6,i
Cc1c(C(=O)Nc2ccccc2)c2cc(O)ccc2n1Cc1ccccc1,-1.18,i,i,i,-10.5,i
CSc1ccc(CNC(C)C(O)c2ccccc2)cc1 (configuration not stated),-5.52*,i,i,i,-16.1,i
O=P(Nc1cccnc1)(Oc1ccccc1Cl)Oc1ccccc1Cl,-4.77*,i,i,i,-17.8,i
O=C(c1cn(Cc2ccccc2)c2ccccc12)N1CCCCC1,0.6,i,i,i,-9.0,i
CCC(=O)c1cn(Cc2ccccc2)c2ccccc12,0.01,i,i,i,-21.4,i
Cc1ccc(NP(=O)(Oc2ccccc2)Oc2ccccc2)cc1,x,x,x,i,x,x
